Reference: ChEMBL document CHEMBL5653630, “Activation of the p53-MDM4 regulatory axis defines the anti-tumour response to PRMT5 inhibition through its role in regulating cellular splicing” (Sci Rep, 2018)

Assays:
WSUDLCL2 = test: Antiproliferative activity against human WSUDLCL2 cells assessed as cell growth inhibition incubated for 6 days by celltiter-glo assay; format: functional; conditions: WSUDLCL2, 144 h, time 6 day
Method in brief: (§1)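 Cells seeded in 384-well plates at an optimized density and held 24 h. Day 0: treated in duplicate with a 20-point two-fold series (top dose ≤29 μM, ≤0.15% DMSO) and incubated 6 days. CellTiter-Glo luminescence read at Day 0 and Day 6. Four-parameter fit. gIC50 = midpoint of the growth window between DMSO and T0. Curves required ≥1.5 population doublings.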

U2932 = test: Antiproliferative activity against human U2932 cells assessed as cell growth inhibition incubated for 6 days by celltiter-glo assay; format: functional; conditions: U2932, 144 h, time 6 day; method in brief: as §1
WSU-NHL = test: Antiproliferative activity against human WSU-NHL cells assessed as cell growth inhibition incubated for 6 days by celltiter-glo assay; format: functional; conditions: 144 h, time 6 day; method in brief: as §1
SU-DHL10 = test: Antiproliferative activity against human SU-DHL-10 cells assessed as cell growth inhibition incubated for 6 days by celltiter-glo assay; format: functional; conditions: SU-DHL10, 144 h, time 6 day; method in brief: as §1
SU-DHL-5 = test: Antiproliferative activity against human SU-DHL-5 cells assessed as cell growth inhibition incubated for 6 days by celltiter-glo assay; format: functional; conditions: SU-DHL-5, 144 h, time 6 day; method in brief: as §1
[1] = Antiproliferative activity against human PER-704 cells assessed as cell growth inhibition incubated for 6 days by celltiter-glo assay; format: functional; conditions: PER-704, 144 h, time 6 day; method in brief: as §1
JVM-2 = test: Antiproliferative activity against human JVM-2 cells assessed as cell growth inhibition incubated for 6 days by celltiter-glo assay; format: functional; conditions: JVM-2, 144 h, time 6 day; method in brief: as §1
JeKo-1 = test: Antiproliferative activity against human JeKo-1 cells assessed as cell growth inhibition incubated for 6 days by celltiter-glo assay; format: functional; conditions: JeKo-1, 144 h, time 6 day; method in brief: as §1
HCC1143 = test: Antiproliferative activity against human HCC1143 cells assessed as cell growth inhibition viability incubated for 6 days by celltiter-glo assay; format: functional; conditions: HCC1143, 144 h, time 6 day
Method in brief: (§2)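 Cells were seeded in 384-well plates and incubated 24 h, then treated in duplicate with a 20-point, 2-fold dilution series (top dose ≤29 μM, ≤0.15% DMSO) for 6 days. CellTiter-Glo luminescence was read on day 0 and day 6. A 4-parameter fit was used, and curves needed at least 1.5 population doublings. gIC50 is the midpoint of the growth window between DMSO and T0.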

SU-DHL-2 = test: Antiproliferative activity against human SUDHL2 cells assessed as cell growth inhibition incubated for 6 days by celltiter-glo assay; format: functional; conditions: SU-DHL-2, 144 h, time 6 day; method in brief: as §1
SK-BR-3 = test: Antiproliferative activity against human SK-BR-3 cells assessed as cell growth inhibition incubated for 6 days by celltiter-glo assay; format: functional; conditions: SK-BR-3, 144 h, time 6 day; method in brief: as §1
SU-DHL-16 = test: Antiproliferative activity against human SU-DHL-16 cells assessed as cell growth inhibition incubated for 6 days by celltiter-glo assay; format: functional; conditions: SU-DHL-16, 144 h, time 6 day; method in brief: as §1
RL = test: Antiproliferative activity against human RL cells assessed as cell growth inhibition incubated for 6 days by celltiter-glo assay; format: functional; conditions: 144 h, time 6 day; method in brief: as §1
U-2940 = test: Antiproliferative activity against human U-2940 cells assessed as cell growth inhibition incubated for 6 days by celltiter-glo assay; format: functional; conditions: U-2940, 144 h, time 6 day; method in brief: as §1
MDA-MB-468 = test: Antiproliferative activity against human MDA-MB-468 cells assessed as cell growth inhibition incubated for 6 days by celltiter-glo assay; format: functional; conditions: MDA-MB-468, 144 h, time 6 day; method in brief: as §1
MDA-MB-231 = test: Antiproliferative activity against human MDA-MB-231 cells assessed as cell growth inhibition incubated for 6 days by celltiter-glo assay; format: functional; conditions: MDA-MB-231, 144 h, time 6 day; method in brief: as §1
[2] = Antiproliferative activity against human PER-403 cells assessed as cell growth inhibition incubated for 6 days by celltiter-glo assay; format: functional; conditions: PER-403, 144 h, time 6 day; method in brief: as §1
MDA-MB-453 = test: Antiproliferative activity against human MDA-MB-453 cells assessed as cell growth inhibition incubated for 6 days by celltiter-glo assay; format: functional; conditions: MDA-MB-453, 144 h, time 6 day; method in brief: as §1
RCK8 = test: Antiproliferative activity against human RCK8 cells assessed as cell growth inhibition incubated for 6 days by celltiter-glo assay; format: functional; conditions: RCK8, 144 h, time 6 day; method in brief: as §1
Pfeiffer = test: Antiproliferative activity against human Pfeiffer cells assessed as cell growth inhibition incubated for 6 days by celltiter-glo assay; format: functional; conditions: 144 h, time 6 day; method in brief: as §1
UMUC3 = test: Antiproliferative activity against human UMUC3 cells assessed as cell growth inhibition incubated for 6 days by celltiter-glo assay; format: functional; conditions: UMUC3, 144 h, time 6 day; method in brief: as §1
SF-295 = test: Antiproliferative activity against human SF-295 cells assessed as cell growth inhibition incubated for 6 days by celltiter-glo assay; format: functional; conditions: SF-295, 144 h, time 6 day; method in brief: as §1
SF-539 = test: Antiproliferative activity against human SF-539 cells assessed as cell growth inhibition incubated for 6 days by celltiter-glo assay; format: functional; conditions: SF-539, 144 h, time 6 day; method in brief: as §1
LN-229 = test: Antiproliferative activity against human LN-229 cells assessed as cell growth inhibition incubated for 6 days by celltiter-glo assay; format: functional; conditions: LN-229, 144 h, time 6 day; method in brief: as §1
5637 = test: Antiproliferative activity against human 5637 cells assessed as cell growth inhibition incubated for 6 days by celltiter-glo assay; format: functional; conditions: Homo sapiens, 5637, 144 h; time 6 day
Method in brief: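 Cells seeded in 384-well plates and held 24 h, then treated in duplicate with a 20-point two-fold dilution series (≤29 μM top dose, ≤0.15% DMSO) for 6 days. CellTiter-Glo luminescence read on Day 0 and Day 6. 4-parameter fit; curves QC'd for population doubling ≥1.5. gIC50 = concentration at the midpoint between the DMSO and T0 values.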

HCC70 = test: Antiproliferative activity against human HCC70 cells assessed as cell growth inhibition incubated for 6 days by celltiter-glo assay; format: functional; conditions: HCC70, 144 h, time 6 day; method in brief: as §2
T-24 = test: Antiproliferative activity against human T24 cells assessed as cell growth inhibition incubated for 6 days by celltiter-glo assay; format: functional; conditions: T-24, 144 h, time 6 day; method in brief: as §1
NCI-H526 = test: Antiproliferative activity against human NCI-H526 cells assessed as cell growth inhibition incubated for 6 days by celltiter-glo assay; format: functional; conditions: NCI-H526, 144 h, time 6 day; method in brief: as §1
SU-DHL-8 = test: Antiproliferative activity against human SU-DHL-8 cells assessed as cell growth inhibition incubated for 6 days by celltiter-glo assay; format: functional; conditions: SU-DHL-8, 144 h, time 6 day; method in brief: as §1
U-87 MG = test: Antiproliferative activity against human U-87 MG cells assessed as cell growth inhibition incubated for 6 days by celltiter-glo assay; format: functional, U-87MG ATCC; conditions: 144 h, time 6 day; method in brief: as §1
J82 = test: Antiproliferative activity against human J82 cells assessed as cell growth inhibition incubated for 6 days by celltiter-glo assay; format: functional; conditions: J82, 144 h, time 6 day; method in brief: as §1
Maver1 = test: Antiproliferative activity against human MAVER-1 cells assessed as cell growth inhibition incubated for 6 days by celltiter-glo assay; format: functional; conditions: Maver1, 144 h, time 6 day; method in brief: as §1
ZR-75-1 = test: Antiproliferative activity against human ZR-75-1 cells assessed as cell growth inhibition incubated for 6 days by celltiter-glo assay; format: functional; conditions: ZR-75-1, 144 h, time 6 day; method in brief: as §1

SMILES | GI50 (WSUDLCL2) | GI50 (U2932) | GI50 (WSU-NHL) | GI50 (SU-DHL10) | GI50 (SU-DHL-5) | GI50 [1] | GI50 (JVM-2) | GI50 (JeKo-1) | GI50 (HCC1143) | GI50 (SU-DHL-2) | GI50 (SK-BR-3) | GI50 (SU-DHL-16) | GI50 (RL) | GI50 (U-2940) | GI50 (MDA-MB-468) | GI50 (MDA-MB-231) | GI50 [2] | GI50 (MDA-MB-453) | GI50 (RCK8) | GI50 (Pfeiffer) | further results
CC(=O)N1CCC(Nc2cc(C(=O)NC[C@H](O)CN3CCc4ccccc4C3)ncn2)CC1 [PEMRAMETOSTAT] | 82 nM | 53 nM | 8 nM | 54 nM | 28 nM | 658 nM | 9 nM | 5400 nM | 246 nM | 28 nM | 73 nM | 99 nM | 14 nM | 10200 nM | 57 nM | 544 nM | 38 nM | 29 nM | 529 nM | 421 nM | GI50 (UMUC3): 29300 nM; GI50 (SF-295): 24700 nM; GI50 (SF-539): 61 nM; GI50 (LN-229): 254 nM; GI50 5637: 69 nM; GI50 (HCC70): 130 nM; GI50 (T-24): 765 nM; GI50 (NCI-H526): 275 nM; GI50 (SU-DHL-8): 53 nM; GI50 (U-87 MG): 40 nM; GI50 (J82): 29300 nM; GI50 (Maver1): 85 nM; GI50 (ZR-75-1): 11000 nM
O=C(NC[C@H](O)CN1CCc2ccccc2C1)c1ccnc(NC2CCC2)c1 | 651 nM | 336 nM | 76 nM | 495 nM | 132 nM | 375 nM | 172 nM | 6190 nM | 509 nM | 86 nM | 131 nM | 124 nM | 1430 nM | 2350 nM | 585 nM | 2930 nM | 29 nM | 343 nM | 2110 nM | 352 nM | GI50 (UMUC3): 19200 nM; GI50 (SF-295): 9840 nM; GI50 (SF-539): 75 nM; GI50 (LN-229): 1150 nM; GI50 5637: 143 nM; GI50 (HCC70): 522 nM; GI50 (T-24): 650 nM; GI50 (NCI-H526): 138 nM; GI50 (SU-DHL-8): 1220 nM; GI50 (U-87 MG): 127 nM; GI50 (J82): 20900 nM; GI50 (Maver1): 133 nM; GI50 (ZR-75-1): 2620 nM
